# Laboratory results from ChEMBL document CHEMBL3046655, “Schiff bases as potential fungicides and nitrification inhibitors” (2009).
# Calls of active or inactive are those of the source. The calls are words filed in the database; no cut-off is given here.
# Tests used:
# Macrophomina phaseolina = assay: Fungicidal activity against Rhizoctonia bataticola assessed as fungal growth inhibition at 28 degC by poisoned food technique; type: functional; settings: for EC50: read-out: ED50 (the source's name)
# Method in brief: (§1)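 Poisoned-food assay on PDA. A 5 mm plug from the growing edge of a 2-week colony was placed centrally. Plates were held at 28 °C until control growth was nearly complete. Colony diameter was measured; n=4. Inhibition = (C−T)×100/C, Abbott-corrected; ED50 by probit.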
# Athelia rolfsii = assay: Fungicidal activity against Athelia rolfsii assessed as fungal growth inhibition at 28 degC by poisoned food technique; type: functional; settings: Agroathelia rolfsii; for EC50: read-out: ED50 (the source's name); method in brief: as §1
SMILES,EC50 (Macrophomina phaseolina),EC50 (Athelia rolfsii),ED50 (Macrophomina phaseolina),ED50 (Athelia rolfsii)
CCCCC(O)(Cn1cncn1)c1ccc(Cl)cc1Cl (stereo unspecified) [HEXACONAZOLE],1.7 µg/mL,2.3 µg/mL,,
O=[N+]([O-])c1cccc(/C=N/c2cccc(F)c2)c1,180 µg/mL,175 µg/mL,,
O=[N+]([O-])c1cccc(/C=N/c2ccccc2F)c1,113 µg/mL,160 µg/mL,,
Clc1ccc(/C=N/c2cc(Cl)c(Cl)cc2Cl)c(Cl)c1,3.05 µg/mL,24.4 µg/mL,,
Clc1ccc(/C=N/CCC/N=C/c2ccc(Cl)cc2Cl)c(Cl)c1,17.8 µg/mL,27.1 µg/mL,,
Fc1ccc(/N=C/c2c(Cl)cccc2Cl)cc1,123 µg/mL,108 µg/mL,,
Clc1cccc(Cl)c1/C=N/c1ccco1,45.7 µg/mL,78.3 µg/mL,,
O=[N+]([O-])c1cccc(/C=N/C2CCCCC2/N=C/c2cccc([N+](=O)[O-])c2)c1 (stereo unspecified),,,inactive,inactive
O=[N+]([O-])c1cccc(/C=N/CCC/N=C/c2cccc([N+](=O)[O-])c2)c1,,,inactive,inactive
O=[N+]([O-])c1cccc(/C=N/c2ccco2)c1,17.1 µg/mL,201 µg/mL,,
O=[N+]([O-])c1cccc(/C=N/CCCC/N=C/c2cccc([N+](=O)[O-])c2)c1,,,inactive,inactive
Clc1ccc(/C=N/CCCC/N=C/c2ccc(Cl)cc2Cl)c(Cl)c1,100 µg/mL,179 µg/mL,,
O=[N+]([O-])c1cccc(/C=N/c2ccc(F)cc2)c1,190 µg/mL,164 µg/mL,,
Fc1cccc(/N=C/c2ccc(Cl)cc2Cl)c1,600 µg/mL,548 µg/mL,,
Fc1ccccc1/N=C/c1c(Cl)cccc1Cl,45 µg/mL,45.6 µg/mL,,
O=[N+]([O-])c1cccc(/C=N/c2cc(Cl)c(Cl)cc2Cl)c1,6.17 µg/mL,21.7 µg/mL,,
Clc1ccc(/C=N/C2CCCCC2/N=C/c2ccc(Cl)cc2Cl)c(Cl)c1 (stereo unspecified),18.3 µg/mL,34.2 µg/mL,,
Clc1cccc(Cl)c1/C=N/C1CCCCC1/N=C/c1c(Cl)cccc1Cl (stereo unspecified),124 µg/mL,39.5 µg/mL,,
Fc1ccccc1/N=C/c1ccc(Cl)cc1Cl,15.6 µg/mL,63.4 µg/mL,,
Fc1ccc(/N=C/c2ccc(Cl)cc2Cl)cc1,21.8 µg/mL,37.4 µg/mL,,
Clc1cccc(Cl)c1/C=N/CCCC/N=C/c1c(Cl)cccc1Cl,12.4 µg/mL,22.1 µg/mL,,
Fc1cccc(/N=C/c2c(Cl)cccc2Cl)c1,54 µg/mL,87 µg/mL,,
Clc1ccc(/C=N/c2ccco2)c(Cl)c1,23.1 µg/mL,35.2 µg/mL,,
